Assays:
[1] = system: Nucleic Acid; test: Ratio of drug level in plasma to whole blood in rhesus macaque monkey at 5 to 6 mCi, iv by RP-HPLC analysis; assay type: ADME, organism-based, Macaca mulatta; settings: in vivo
Summary of the method: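 Venous monkey blood samples taken during PET were centrifuged 1 min at 12000 × g to separate plasma from RBCs. 0.1 mL aliquots of whole blood and plasma were gamma-counted, and decay-corrected counts gave Cp/Cwb for each sample. A pre-scan sample spiked with 0.1 mCi tracer was incubated 60–70 min at 37 °C and processed the same way.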

[2] = system: Nucleic Acid; test: Ratio of drug level in heart to liver in rhesus macaque monkey at 5 to 6 mCi, iv after 90 mins by PET analysis; assay type: ADME, organism-based, Macaca mulatta; settings: in vivo, 1.5 h
[3] = Drug uptake in rhesus macaque monkey myocardium at 0.1 mCi after 10 to 30 mins by gamma counting analysis; assay type: ADME, Macaca mulatta; settings: in vivo
[4] = Drug uptake in Sprague-Dawley rat heart sympathetic neurons measured per gram wet mass of heart at 2 uCi/mL administered as infusion for 10 mins measured after 120 mins by gamma counting analysis; assay type: ADME, tissue-based; settings: sympathetic neuron, 2 h
Summary of the method: (§1)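 Isolated working rat hearts perfused with 54 μM corticosterone in all perfusates to block uptake-2. Tracer infused at <10 nM total mass for 10 min to measure neuronal uptake rate (mL/min/g wet), then switched to normal perfusate to follow clearance over 2 h.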

[5] = system: Spleen; test: Biodistribution in Sprague-Dawley rat spleen at 20 to 120 uCi, iv after 30 mins by gamma counting analysis; assay type: ADME, organism-based; settings: in vivo, 0.5 h
Summary of the method: (§2)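 Sprague-Dawley rats (280–330 g), 2 male and 2 female per time point (5, 30, 60, 120 min), under light isoflurane, received a tail-vein bolus of 20–120 μCi tracer in 0.05–0.10 mL isotonic 60 mM sodium phosphate, pH 5.4. Tissues were weighed and gamma-counted. Decay-corrected dpm/g was normalized to injected dpm per kg body weight (%ID·kg/g).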

[6] = system: Ovary; test: Biodistribution in Sprague-Dawley rat ovary at 20 to 120 uCi, iv after 30 mins by gamma counting analysis; assay type: ADME, organism-based, Female gonad; settings: in vivo, 0.5 h
Summary of the method: as §2, with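 “g)” for “g), 2 male and 2 female per time point (5, 30, 60, 120 min),”, “isoflurane” for “isoflurane,”, “Sampling was at 5, 30, 60 or 120 min. […]” for “Tissues”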

[7] = Drug uptake in rhesus macaque monkey adrenal glands 5 to 6 mCi, iv after 90 mins by PET analysis; assay type: ADME, organism-based, Macaca mulatta, Adrenal gland; settings: in vivo, 1.5 h
[8] = system: Adrenal; test: Biodistribution in Sprague-Dawley rat adrenal at 20 to 120 uCi, iv after 60 mins by gamma counting analysis; assay type: ADME, organism-based, Adrenal tissue; settings: in vivo, 1 h; summary of the method: as §2
[9] = system: Plasma; test: Metabolic stability in rhesus macaque monkey plasma assessed as retention time at 5 to 6 mCi, iv by RP-HPLC analysis; assay type: ADME, organism-based, Macaca mulatta; settings: in vivo
Summary of the method: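 Six venous samples (1.5–2.0 mL; typically 1, 2, 4, 10, 30, 60 min) drawn during the monkey PET scan into heparin and centrifuged 1 min at 12000 × g. Plasma deproteinised with HClO₄ (final 0.4 N), spun, neutralised with KOH to pH 7.0–7.5 and filtered twice (0.22 μm). Analysed by reverse-phase HPLC (10% EtOH in 60 mM NaH₂PO₄, pH 5.4, 1.0 mL/min) with NaI(Tl) radiodetection. Decay-corrected intact fraction per sample; T1/2 is the time at which 50% of plasma activity is metabolite.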

[10] = system: Rattus norvegicus; test: Biodistribution in Sprague-Dawley rat stomach at 20 to 120 uCi, iv after 60 mins by gamma counting analysis; assay type: ADME, organism-based; settings: in vivo, 1 h
Summary of the method: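 Male and female rats (2 per sex per time point, 280–330 g) under light isoflurane given tail-vein bolus of 20–120 μCi tracer in 0.05–0.10 mL isotonic 60 mM sodium phosphate, pH 5.4. Tissues sampled at 5, 30, 60 or 120 min, weighed and gamma-counted. Decay-corrected dpm per gram normalised to injected dpm and body weight, given as %ID·kg/g.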

[11] = Drug excretion in rat urinary bladder at 0.5 mCi by PET analysis; settings: in vivo
[12] = system: Ovary; test: Biodistribution in Sprague-Dawley rat ovary at 20 to 120 uCi, iv after 60 mins by gamma counting analysis; assay type: ADME, organism-based, Female gonad; settings: in vivo, 1 h
Summary of the method: as §2, with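 “g)” for “g), 2 male and 2 female per time point (5, 30, 60, 120 min),”, “isoflurane” for “isoflurane,”, “Sampling was at 5, 30, 60 or 120 min. […]” for “Tissues”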

[13] = system: Nucleic Acid; test: Ratio of drug level in heart to blood in rhesus macaque monkey at 5 to 6 mCi, iv after 90 mins by PET analysis; assay type: ADME, organism-based, Macaca mulatta; settings: other tissue, 1.5 h
[14] = Half life in Sprague-Dawley rat heart sympathetic neurons at 2 uCi/mL administered as infusion by gamma counting analysis; assay type: ADME, tissue-based; settings: sympathetic neuron; summary of the method: as §1
[15] = system: Pancreas; test: Biodistribution in Sprague-Dawley rat pancreas at 20 to 120 uCi, iv after 120 mins by gamma counting analysis; assay type: ADME, organism-based; settings: in vivo, 2 h; summary of the method: as §2
[16] = system: Muscle tissue; test: Biodistribution in Sprague-Dawley rat muscle at 20 to 120 uCi, iv after 5 mins by gamma counting analysis; assay type: ADME, organism-based; settings: in vivo; summary of the method: as §2
[17] = Drug uptake in rhesus macaque monkey left ventricle at 5 to 6 mCi, iv after 90 mins by PET analysis; assay type: ADME, organism-based, Macaca mulatta, Heart left ventricle; settings: in vivo, 1.5 h
[18] = system: Ovary; test: Biodistribution in Sprague-Dawley rat ovary at 20 to 120 uCi, iv after 120 mins by gamma counting analysis; assay type: ADME, organism-based, Female gonad; settings: in vivo, 2 h
Summary of the method: as §2, with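 “g)” for “g), 2 male and 2 female per time point (5, 30, 60, 120 min),”, “isoflurane” for “isoflurane,”, “Sampling was at 5, 30, 60 or 120 min. […]” for “Tissues”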

[19] = system: Muscle tissue; test: Biodistribution in Sprague-Dawley rat muscle at 20 to 120 uCi, iv after 60 mins by gamma counting analysis; assay type: ADME, organism-based; settings: in vivo, 1 h; summary of the method: as §2
[20] = Drug uptake in rhesus macaque monkey myocardium at 0.1 mCi by Patlak plot analysis; assay type: ADME, tissue-based, Macaca mulatta; settings: in vivo
Summary of the method: (§3)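 Same monkey for all studies. Desipramine (0.010, 0.0316, 0.10 or 1.0 mg/kg; n = 1 each) in 2.0 mL saline infused i.v. over 20 min, with tracer injected 10 min after the infusion ended; 4 control studies. ROIs on myocardium and basal LV blood pool drawn on summed final four frames. Cp(t) derived from Cwb(t) × intact fraction × Cp/Cwb. Ki from compartmental modelling and Kp as Patlak slope, fitted against DMI dose to a variable-slope sigmoidal model.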

[21] = system: Adrenal; test: Biodistribution in Sprague-Dawley rat adrenal at 20 to 120 uCi, iv after 5 mins by gamma counting analysis; assay type: ADME, organism-based, Adrenal tissue; settings: in vivo; summary of the method: as §2
[22] = system: Blood; test: Biodistribution in Sprague-Dawley rat blood at 20 to 120 uCi, iv after 30 mins by gamma counting analysis; assay type: ADME, organism-based; settings: in vivo, 0.5 h; summary of the method: as §2
[23] = Drug uptake in rhesus macaque monkey myocardium at 0.1 mCi by compartmental modeling analysis; assay type: ADME, tissue-based, Macaca mulatta; summary of the method: as §3
[24] = system: Bone; test: Biodistribution in Sprague-Dawley rat bone at 20 to 120 uCi, iv after 60 mins by gamma counting analysis; assay type: ADME, organism-based, Bone element; settings: in vivo, 1 h; summary of the method: as §2
[25] = system: Blood; test: Biodistribution in Sprague-Dawley rat blood at 20 to 120 uCi, iv after 60 mins by gamma counting analysis; assay type: ADME, organism-based; settings: in vivo, 1 h; summary of the method: as §2
[26] = system: Blood; test: Biodistribution in Sprague-Dawley rat blood at 20 to 120 uCi, iv after 120 mins by gamma counting analysis; assay type: ADME, organism-based; settings: in vivo, 2 h; summary of the method: as §2
[27] = system: Ovary; test: Biodistribution in Sprague-Dawley rat ovary at 20 to 120 uCi, iv after 5 mins by gamma counting analysis; assay type: ADME, organism-based, Female gonad; settings: in vivo
Summary of the method: as §2, with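 “g)” for “g), 2 male and 2 female per time point (5, 30, 60, 120 min),”, “isoflurane” for “isoflurane,”, “Sampling was at 5, 30, 60 or 120 min. […]” for “Tissues”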

[28] = system: Liver; test: Biodistribution in Sprague-Dawley rat liver at 20 to 120 uCi, iv after 60 mins by gamma counting analysis; assay type: ADME, organism-based; settings: in vivo, 1 h; summary of the method: as §2
[29] = system: Brain; test: Biodistribution in Sprague-Dawley rat brain at 20 to 120 uCi, iv after 60 mins by gamma counting analysis; assay type: ADME, organism-based; settings: in vivo, 1 h; summary of the method: as §2
[30] = system: Bone; test: Biodistribution in Sprague-Dawley rat bone at 20 to 120 uCi, iv after 120 mins by gamma counting analysis; assay type: ADME, organism-based, Bone element; settings: in vivo, 2 h; summary of the method: as §2

**Q.** With N=C(N)NCCc1ccc([18F])c(O)c1 as the compound, how does the Ratio [1] read?
**A.** The Ratio was 1.25.

**Q.** What about the Ratio [2] of the same compound?
**A.** Its Ratio is 2.5.

**Q.** And the SUV [3]?
**A.** The SUV was 1.2.

**Q.** What about the Kup [4] of the same compound?
**A.** Its Kup is 0.77 mL/min.

**Q.** And the Drug uptake [5]?
**A.** Its Drug uptake is 0.262 %IDKg/g.

**Q.** And the Drug uptake [6]?
**A.** The Drug uptake was 0.171 %IDKg/g.

**Q.** And the Drug uptake [7]?
**A.** Its Drug uptake is “Active”.

**Q.** What about the Drug uptake [8] of the same compound?
**A.** The Drug uptake was 0.193 %IDKg/g.

**Q.** What about the Retention_time [9] of the same compound?
**A.** The Retention_time was 11.4 min.

**Q.** And the Drug uptake [10]?
**A.** The Drug uptake was 0.115 %IDKg/g.

**Q.** And the Drug excretion [11]?
**A.** The Drug excretion was 19.9 %ID.

**Q.** And the Drug uptake [12]?
**A.** The Drug uptake was 0.142 %IDKg/g.

**Q.** And the Ratio [13]?
**A.** Its Ratio is 3.

**Q.** And the t1/2 [14]?
**A.** The t1/2 was greater than 24 h.

**Q.** And the Drug uptake [15]?
**A.** The Drug uptake was 0.121 %IDKg/g.

**Q.** And the Drug uptake [16]?
**A.** The Drug uptake was 0.019 % ID/g.

**Q.** What about the Drug uptake [17] of the same compound?
**A.** Its Drug uptake is “Active”.

**Q.** What about the Drug uptake [18] of the same compound?
**A.** The Drug uptake was 0.129 %IDKg/g.

**Q.** What about the Drug uptake [19] of the same compound?
**A.** Its Drug uptake is 0.016 % ID/g.

**Q.** And the Kp [20]?
**A.** The Kp was 0.302 mL/min/g.

**Q.** And the Drug uptake [21]?
**A.** The Drug uptake was 0.203 %IDKg/g.

**Q.** What about the Drug uptake [22] of the same compound?
**A.** Its Drug uptake is 0.022 %ID·kg/g.

**Q.** And the Ki [23]?
**A.** The Ki was 0.341 mL/min/g.

**Q.** And the Drug uptake [24]?
**A.** The Drug uptake was 0.027 % ID/g.

**Q.** And the Drug uptake [25]?
**A.** The Drug uptake was 0.016 % ID/g.

**Q.** What about the Drug uptake [26] of the same compound?
**A.** Its Drug uptake is 0.009 % ID/g.

**Q.** And the Drug uptake [27]?
**A.** Its Drug uptake is 0.194 %IDKg/g.

**Q.** And the Drug uptake [28]?
**A.** The Drug uptake was 0.35 %IDKg/g.

**Q.** And the Drug uptake [29]?
**A.** Its Drug uptake is 0.002 %IDKg/g.

**Q.** What about the Drug uptake [30] of the same compound?
**A.** The Drug uptake was 0.016 % ID/g.

— ChEMBL document CHEMBL2424590, “4-[18F]Fluoro-m-hydroxyphenethylguanidine: a radiopharmaceutical for quantifying regional cardiac sympathetic nerve density with positron emission tomography” (J Med Chem, 2013)
